Source: ChEMBL document CHEMBL1275442, “Pharmacokinetics and tissue distribution of anidulafungin in rats” (Antimicrob Agents Chemother, 2008)

Columns and labels:
Lung [1] = assay: Drug level in Long Evans rat lung assessed as radioactivity per gram of tissue at 5 mg/kg, iv administered as single bolus dose measured 12 hrs postdose by autoradiography; assay type: ADME, organism-based; design: dose 5 mg/kg, route intravenous; conditions: in vivo
How it was run: (§1)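 Male pigmented Long Evans (HsdBlu:LE) rats, 7.5 weeks old, 202 to 217 g, single iv [¹⁴C]anidulafungin; one rat per sampling time. Euthanized by isoflurane and cardiac-puncture exsanguination. Sagittal whole-body sections quantified by phosphorimaging autoradiography, single samples corrected for section thickness across multiple sections per tissue. Concentrations (μg eq/g drug-derived radioactivity) interpolated from least-squares standard curves per scan.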

[2] = Cmax in F344 rat spleen at 5 mg/kg, iv administered as single bolus dose after 30 min by HPLC method; assay type: ADME, organism-based; design: dose 5 mg/kg, route intravenous
How it was run: (§2)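 Male F344 rats, 10–11 weeks, 223.6–243.8 g, given one IV dose of [¹⁴C]anidulafungin, 5 mg/kg, over about 5 min. Tissues and blood sampled at 0.083–72 h (n = 3 rats per time). Parent drug measured by HPLC; LLOQ/ULOQ were 20/5,120 ng/ml for plasma and 220/56,320 ng/g for tissue. Noncompartmental parameters taken from the composite mean profile.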

Lung [3] = assay: AUC (0 to 24 hrs) in F344 rat lung assessed as total compound-derived radioactivity per gram of tissue at 5 mg/kg, iv administered as single bolus dose […]; assay type: ADME, organism-based; design: time < 24 hr, dose 5 mg/kg, route intravenous; conditions: in vivo
How it was run: (§3)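 Same F344 study: single 5 mg/kg IV [¹⁴C]anidulafungin given over about 5 min. Total drug-derived radioactivity (parent plus metabolites) counted by liquid scintillation, in […]. Noncompartmental analysis of the composite mean profile.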

Spleen [4] = assay: Cmax in F344 rat spleen assessed as total compound-derived radioactivity per gram of tissue at 5 mg/kg, iv administered as single bolus dose after 30 mins […]; assay type: ADME, organism-based; design: dose 5 mg/kg, route intravenous; conditions: in vivo, 0.5 h; how it was run: as §3
Liver [5] = assay: Drug level in Long Evans rat liver assessed as low disposition of radioactivity per gram of tissue at 5 mg/kg, iv administered as single bolus dose measured 12 hrs postdose by autoradiography; assay type: ADME, organism-based; design: dose 5 mg/kg, route intravenous; conditions: in vivo; how it was run: as §1
[6] = Tmax in F344 rat skin at 5 mg/kg, iv administered as single bolus dose by HPLC method; assay type: ADME, organism-based, Zone of skin; design: dose 5 mg/kg, route intravenous
How it was run: (§4)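 F344 males, 10 to 11 weeks old and 223.6 to 243.8 g, got a single 5 mg/kg iv dose of [14C]anidulafungin over about 5 min. Plasma and tissues were collected predose and at 0.083 to 72 h, n = 3 per time point. Parent drug was quantified by HPLC-UV, with LLOQ/ULOQ of 20/5,120 ng/ml in plasma and 220/56,320 ng/g in tissue. Noncompartmental parameters came from a composite mean concentration-time profile.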

Cerebrospinal fluid = assay: Drug level in Long Evans rat cerebrospinal fluid assessed as radioactivity per gram of tissue at 5 mg/kg, iv administered as single bolus dose measured 168 hrs postdose by autoradiography; assay type: ADME, organism-based; design: dose 5 mg/kg, route intravenous; conditions: in vivo; how it was run: as §1
Muscle tissue [7] = assay: Tmax in F344 rat muscle assessed as total compound-derived radioactivity at 5 mg/kg, iv administered as single bolus dose […]; assay type: ADME, organism-based; design: dose 5 mg/kg, route intravenous; conditions: in vivo
How it was run: (§5)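 Male F344 rats, 10 to 11 weeks old and 223.6 to 243.8 g, got one iv dose of [14C]anidulafungin at 5 mg/kg over about 5 min. Blood, CSF, kidney, liver, lung, quadriceps, spleen and skin were sampled predose and at 0.083 to 72 h, 3 rats per time. Total radioactivity (parent plus metabolites) was measured by liquid scintillation counting. Parameters were noncompartmental, from a composite mean profile.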

Liver [8] = assay: Drug level in Long Evans rat liver assessed as high disposition of radioactivity per gram of tissue at 5 mg/kg, iv administered as single bolus dose measured 0.5 hrs postdose by autoradiography; assay type: ADME, organism-based; design: dose 5 mg/kg, route intravenous; conditions: in vivo; how it was run: as §1
Blood [9] = assay: Cmax in F344 rat blood assessed as total compound-derived radioactivity per gram of tissue at 5 mg/kg, iv administered as single bolus dose […]; assay type: ADME, organism-based; design: dose 5 mg/kg, route intravenous; conditions: in vivo; how it was run: as §3
Kidney = assay: Drug level in Long Evans rat kidney assessed as high disposition of radioactivity per gram of tissue at 5 mg/kg, iv administered as single bolus dose measured 0.5 hrs postdose by autoradiography; assay type: ADME, organism-based; design: dose 5 mg/kg, route intravenous; conditions: in vivo; how it was run: as §1
Spleen [10] = assay: Drug level in Long Evans rat spleen assessed as radioactivity per gram of tissue at 5 mg/kg, iv administered as single bolus dose measured 24 hrs postdose by autoradiography; assay type: ADME, organism-based; design: dose 5 mg/kg, route intravenous; conditions: in vivo
How it was run: (§6)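 Male pigmented Long Evans (HsdBlu:LE) rats, 7.5 weeks old and 202 to 217 g, got a single iv dose of [14C]anidulafungin at 5 mg/kg. One rat per time point (0.5, 6, 12, 24, 72, 168 h) was euthanised by isoflurane and cardiac-puncture exsanguination. Sagittal whole-body sections were quantified by phosphorimaging. Samples were thickness-corrected, and concentrations (μg eq/g) were interpolated from least-squares standard curves.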

Spleen [11] = assay: Drug level in Long Evans rat spleen assessed as radioactivity per gram of tissue at 5 mg/kg, iv administered as single bolus dose measured 6 hrs postdose by autoradiography; assay type: ADME, organism-based; design: dose 5 mg/kg, route intravenous; conditions: in vivo; how it was run: as §6
Liver [12] = assay: AUC (0 to 24 hrs) in F344 rat liver at 5 mg/kg, iv administered as single bolus dose; assay type: ADME, organism-based; design: time < 24 hr, dose 5 mg/kg, route intravenous; conditions: in vivo; how it was run: as §2
Spleen [13] = assay: AUC (0 to 24 hrs) in F344 rat spleen assessed as total compound-derived radioactivity per gram of tissue at 5 mg/kg, iv administered as single bolus dose […]; assay type: ADME, organism-based; design: time < 24 hr, dose 5 mg/kg, route intravenous; conditions: in vivo; how it was run: as §3
Blood [14] = assay: AUC (0 to infinity) in F344 rat blood assessed as total compound-derived radioactivity per gram of tissue at 5 mg/kg, iv administered as single bolus dose […]; assay type: ADME, organism-based; design: dose 5 mg/kg, route intravenous, time infinity; conditions: in vivo; how it was run: as §3
[15] = Cmax in F344 rat plasma at 5 mg/kg, iv administered as single bolus dose after 5 min by HPLC method; assay type: ADME, organism-based; design: dose 5 mg/kg, route intravenous; how it was run: as §2
Blood [16] = assay: Drug level in Long Evans rat blood assessed as radioactivity per gram of tissue at 5 mg/kg, iv administered as single bolus dose measured 6 hrs postdose by autoradiography; assay type: ADME, organism-based; design: dose 5 mg/kg, route intravenous; conditions: in vivo; how it was run: as §1
[17] = Drug level in Long Evans rat eye assessed as radioactivity per gram of tissue at 5 mg/kg, iv administered as single bolus dose measured 0.5 hrs postdose by autoradiography; assay type: ADME, organism-based; design: dose 5 mg/kg, route intravenous; conditions: in vivo; how it was run: as §1
Muscle tissue [18] = assay: Drug level in Long Evans rat muscle assessed as radioactivity per gram of tissue at 5 mg/kg, iv administered as single bolus dose measured 72 hrs postdose by autoradiography; assay type: ADME, organism-based; design: dose 5 mg/kg, route intravenous; conditions: in vivo; how it was run: as §6
Blood [19] = assay: Drug level in Long Evans rat blood assessed as radioactivity per gram of tissue at 5 mg/kg, iv administered as single bolus dose measured 24 hrs postdose by autoradiography; assay type: ADME, organism-based; design: dose 5 mg/kg, route intravenous; conditions: in vivo; how it was run: as §1
Liver [20] = assay: Cmax in F344 rat liver assessed as total compound-derived radioactivity per gram of tissue at 5 mg/kg, iv administered as single bolus dose […]; assay type: ADME, organism-based; design: dose 5 mg/kg, route intravenous; conditions: in vivo; how it was run: as §3
Lung [21] = assay: AUC (0 to 24 hrs) in F344 rat lung at 5 mg/kg, iv administered as single bolus dose; assay type: ADME, organism-based; design: time < 24 hr, dose 5 mg/kg, route intravenous; conditions: in vivo; how it was run: as §2
Plasma = assay: Half life in F344 rat plasma assessed as total compound-derived radioactivity at 5 mg/kg, iv administered as single bolus dose […]; assay type: ADME, organism-based; design: dose 5 mg/kg, route intravenous; conditions: in vivo; how it was run: as §5
[22] = Tmax in F344 rat liver at 5 mg/kg, iv administered as single bolus dose by HPLC method; assay type: ADME, organism-based; design: dose 5 mg/kg, route intravenous; how it was run: as §4
Lung [23] = assay: Half life in F344 rat lung assessed as total compound-derived radioactivity at 5 mg/kg, iv administered as single bolus dose […]; assay type: ADME, organism-based; design: dose 5 mg/kg, route intravenous; conditions: in vivo; how it was run: as §5
Zone of skin = assay: AUC (0 to infinity) in F344 rat skin assessed as total compound-derived radioactivity per gram of tissue at 5 mg/kg, iv administered as single bolus dose […]; assay type: ADME, organism-based; design: time infinity, dose 5 mg/kg, route intravenous; conditions: in vivo; how it was run: as §3

Q: For CCCCCOc1ccc(-c2ccc(-c3ccc([14C](=O)N[C@H]4C[C@@H](O)[C@@H](O)NC(=O)[C@@H]5[C@@H](O)[C@@H](C)CN5C(=O)[C@H]([C@@H](C)O)NC(=O)[C@H]([C@H](O)[C@@H](O)c5ccc(O)cc5)NC(=O)[C@@H]5C[C@@H](O)CN5C(=O)[C@H]([C@@H](C)O)NC4=O)cc3)cc2)cc1 [14C-ANIDULAFUNGIN], which Drug uptake (Lung [1]) is on record?
A: Its Drug uptake is 5.64 ugequiv.

Q: What about the Cmax [2] of the same compound?
A: The Cmax was 24200 ng/g.

Q: And the AUC (Lung [3])?
A: Its AUC is 934.92 ugequiv.hr/g.

Q: And the Cmax (Spleen [4])?
A: Its Cmax is 30.92 ugequiv/g.

Q: And the Drug uptake (Liver [5])?
A: The Drug uptake was 15.03 ugequiv.

Q: What about the Tmax [6] of the same compound?
A: Its Tmax is 30 min.

Q: What about the Drug uptake (Cerebrospinal fluid) of the same compound?
A: Its Drug uptake is 2.18 ugequiv.

Q: And the Tmax (Muscle tissue [7])?
A: The Tmax was 30 min.

Q: And the Drug uptake (Liver [8])?
A: Its Drug uptake is 11.79 ugequiv.

Q: And the Cmax (Blood [9])?
A: Its Cmax is 14.78 ugequiv/g.

Q: What about the Drug uptake (Kidney) of the same compound?
A: Its Drug uptake is 18.09 ugequiv.

Q: What about the Drug uptake (Spleen [10]) of the same compound?
A: The Drug uptake was 10.25 ugequiv.

Q: And the Drug uptake (Spleen [11])?
A: Its Drug uptake is 22.15 ugequiv.

Q: And the AUC (Liver [12])?
A: Its AUC is 586.44 µg·h/g.

Q: What about the AUC (Spleen [13]) of the same compound?
A: The AUC was 822.61 ugequiv.hr/g.

Q: And the AUC (Blood [14])?
A: The AUC was 243.62 ugequiv.hr/g.

Q: What about the Cmax [15] of the same compound?
A: The Cmax was 5250 ng/mL.

Q: And the Drug uptake (Blood [16])?
A: The Drug uptake was 5.07 ugequiv.

Q: And the Drug uptake [17]?
A: Its Drug uptake is 1.17 ugequiv.

Q: And the Drug uptake (Muscle tissue [18])?
A: Its Drug uptake is 0.43 ugequiv.

Q: And the Drug uptake (Blood [19])?
A: The Drug uptake was 2.27 ugequiv.

Q: What about the Cmax (Liver [20]) of the same compound?
A: The Cmax was 24.28 ugequiv/g.

Q: And the AUC (Lung [21])?
A: The AUC was 557.77 µg·h/g.

Q: And the t1/2 (Plasma)?
A: The t1/2 was 37.4 h.

Q: What about the Tmax [22] of the same compound?
A: The Tmax was 4.98 min.

Q: What about the t1/2 (Lung [23]) of the same compound?
A: The t1/2 was 42.2 h.

Q: What about the AUC (Zone of skin) of the same compound?
A: Its AUC is 326.92 ugequiv.hr/g.
